# ChEMBL document CHEMBL1125226, “Antineoplastic activity of didemnin congeners: nordidemnin and modified chain analogues” (1991)
# Key:
# B16 [1] = test: Antitumor activity against B16 melanoma from B6 D2 F1 female mice(T/C) as median survival time of treated mice (T) over that of control mice (C) at a dose of 0.03 mg/kg/day (repeated ip injections, day 1-9); assay type: functional, Mus musculus; conditions: route intraperitoneal
# How it was run: (§1)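 B16 melanoma homogenate (1 g tumor in 9 mL 0.9% saline), 0.5 mL implanted ip on day 0 in B6D2F1 female mice (C57BL/6 ♀ × DBA/2 ♂). Treatment ip once daily from day 1 to day 9. Toxicity scored as survivors on day 5. Median survival recorded and T/C computed as treated/control median survival, ≥125% significant.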
# B16 [2] = test: Antitumor activity against B16 melanoma from B6 D2 F1 female mice evaluated as the number of survivors on day 5 at a dose of 0.06 mg/kg/day (repeated ip injections, day 1-9); assay type: functional, Mus musculus; conditions: route intraperitoneal; how it was run: as §1
# B16 [3] = test: Antitumor activity against B16 melanoma from B6 D2 F1 female mice evaluated as the number of survivors on day 5 at a dose of 0.25 mg/kg/day (repeated ip injections, day 1-9); assay type: functional, Mus musculus; conditions: route intraperitoneal; how it was run: as §1
# B16 [4] = test: Antitumor activity against B16 melanoma from B6 D2 F1 female mice as average weight change of animals between day 1 and day 5 after tumor implementation at a dose of 0.25 mg/kg/day (repeated ip injections, day 1-9); assay type: functional, Mus musculus; conditions: route intraperitoneal
# How it was run: (§2)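 B6D2F1 female mice (C57BL/6 × DBA/2) were implanted ip on day 0 with 0.5 mL of B16 suspension (1 g tumor homogenized in 9 mL 0.9% saline). Ip treatment was given once daily, day 1 to day 9. Body weight was recorded on days 1 and 5 after implantation, and the mean change per group was reported.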
# B16 [5] = test: Antitumor activity against B16 melanoma from B6 D2 F1 female mice as average weight change of animals between day 1 and day 5 after tumor implementation at a dose of 0.50 mg/kg/day (repeated ip injections, day 1-9); assay type: functional, Mus musculus; conditions: route intraperitoneal; how it was run: as §2
# B16 [6] = test: Antitumor activity against B16 melanoma from B6 D2 F1 female mice evaluated as average weight change of animals between day 1 and day 5 after tumor implementation at a dose of 0.06 mg/kg/day; assay type: functional, Mus musculus
# How it was run: (§3)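 B16 melanoma in B6D2F1 female mice: 0.5 mL of tumor homogenate (1 g in 9 mL 0.9% saline) was given ip on day 0. Ip dosing was on days 1, 5 and 9. The readout was the average body weight change between day 1 and day 5 after tumor implantation.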
# B16 [7] = test: Antitumor activity against B16 melanoma from B6 D2 F1 female mice evaluated as average weight change of animals between day 1 and day 5 after tumor implementation at a dose of 0.25 mg/kg/day; assay type: functional, Mus musculus; how it was run: as §3
# B16 [8] = test: Antitumor activity against B16 melanoma from B6 D2 F1 female mice evaluated as average weight change of animals between day 1 and day 5 after tumor implementation at a dose of 1 mg/kg/day; assay type: functional, Mus musculus; how it was run: as §3
# B16 [9] = test: Antitumor activity against B16 melanoma from B6 D2 F1 female mice as Median survival time of treated mice at a dose of 0.50 mg/kg/day (repeated ip injections, day 1-9); assay type: functional, Mus musculus; conditions: route intraperitoneal; how it was run: as §1
# B16 [10] = test: Antitumor activity against B16 melanoma from B6 D2 F1 female mice evaluated as Median survival time of treated mice at a dose of 0.03 mg/kg/day; assay type: functional, Mus musculus
# How it was run: (§4)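 B6D2F1 female mice (C57BL/6 ♀ × DBA/2 ♂) implanted ip on day 0 with 0.5 mL of B16 tumor suspension (1 g homogenized in 9 mL 0.9% saline). Dosing ip on days 1, 5 and 9. Day-5 survivors give toxicity. Median survival of treated vs control mice gives T/C%, with ≥125% significant.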
# B16 [11] = test: Antitumor activity against B16 melanoma from B6 D2 F1 female mice evaluated as Median survival time of treated mice at a dose of 0.25 mg/kg/day; assay type: functional, Mus musculus; how it was run: as §4
# B16 [12] = test: Antitumor activity against B16 melanoma from B6 D2 F1 female mice evaluated as Median survival time of treated mice at a dose of 1 mg/kg/day; assay type: functional, Mus musculus; how it was run: as §4
# L1210 [13] = test: Antitumor activity against L1210 Lymphoid Leukemia from CDF1 female mice as Median survival time of treated mice at a dose of 0.50 mg/kg/day; assay type: functional, Mus musculus
# How it was run: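 L1210 leukemia, 10⁵ cells ip on day 0 into CDF1 female mice (BALB/c ♀ × DBA/2 ♂). Drug in 2% methanol given ip on days 1, 5 and 9, 10 mice per group. Survivors and body weight recorded on days 1 and 5, with toxicity as survivors on day 5. Deaths followed for 30 days. T/C = treated/control median survival time, significant at ≥125%.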
# L1210 [14] = test: Antitumor activity against L1210 Lymphoid Leukemia from CDF1 female mice as average weight change of animals between day 1 and day 5 after tumor implementation at a dose of 1.0 mg/kg/day; assay type: functional, Mus musculus
# How it was run: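 CDF1 female mice (BALB/c × DBA/2) received 10⁵ L1210 cells ip on day 0. Drug was dissolved in 2% methanol and given ip on days 1, 5 and 9, to 10 mice per group. Weights were taken on days 1 and 5, and the mean change was reported.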
# L1210 [15] = test: In vitro cytostatic activity determined on L1210 leukemia cells at 24 hours.; assay type: functional; conditions: Mus musculus, L1210, 24 h; read-out: ID50 (the source's name)
# How it was run: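 Log-phase L1210 cells were seeded at 0.8 × 10⁵ cells/mL in RPMI 1640 with 20% heat-inactivated horse serum, 2 mmol/L L-glutamine, streptomycin and penicillin. Drugs in ethanol (0.5% final) were tested at several concentrations.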
# P388 [16] = test: Average weight change of animals between day 1 and day 5 after tumor implementation at a dose of 1 mg/kg/day; assay type: functional, Mus musculus
# How it was run: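 P388 leukemia: CDF1 female mice were inoculated ip with 10⁶ cells on day 0. Treatment in 2% methanol was given ip on days 1, 5 and 9, with 10 mice per group and a larger control group. Body weight was recorded on days 1 and 5 post-implant, and the average change was reported.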
# P388 [17] = test: Antitumor activity against P388 Leukemia from CDF1 female mice evaluated as the number of survivors on day 5 at a dose of 0.03 mg/kg/day; assay type: functional, Mus musculus
# How it was run: (§5)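 CDF1 female mice (BALB/c × DBA/2) inoculated ip with 10⁶ P388 cells on day 0. Drug given ip in 2% methanol on days 1, 5 and 9. Ten mice per dose group, with a larger control group. Body weight and survival were recorded on days 1 and 5, with toxicity taken as survivors on day 5. Mortality was followed for 30 days to give median survival time.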
# P388 [18] = test: Antitumor activity against P388 Leukemia from CDF1 female mice evaluated as Median survival time of treated mice at a dose of 0.03 mg/kg/day; assay type: functional, Mus musculus
# How it was run: (§6)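 CDF1 female mice (BALB/c ♀ × DBA/2 ♂) given 10⁶ P388 cells ip on day 0. Drug in 2% methanol given ip on days 1, 5 and 9, 10 mice per group and more controls. Toxicity is survivors on day 5, with weight change between days 1 and 5. Mortality followed 30 days. T/C% is treated over control median survival (NCI method), significant at ≥125%.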
# P388 [19] = test: Antitumor activity against P388 Leukemia from CDF1 female mice evaluated as Median survival time of treated mice at a dose of 0.06 mg/kg/day; assay type: functional, Mus musculus; how it was run: as §6
# P388 [20] = test: Antitumor activity against P388 Leukemia from CDF1 female mice evaluated as Median survival time of treated mice at a dose of 0.25 mg/kg/day; assay type: functional, Mus musculus; how it was run: as §5
# P388 [21] = test: Median survival time of treated mice at a dose of 1 mg/kg/day; assay type: functional, Mus musculus
# P388 [22] = test: Antitumor activity against P388 Leukemia from CDF1 female mice evaluated as the number of survivors on day 5 at a dose of 0.50 mg/kg/day; assay type: functional, Mus musculus; how it was run: as §5
smiles,measurement,setting,value
COc1ccc(C[C@H]2C(=O)O[C@H](C)[C@H](NC(=O)[C@@H](CC(C)C)N(C)C(=O)C3CCCN3C(=O)[C@@H](C)O)C(=O)NC(C(C)C)[C@H](O)CC(=O)O[C@@H](C(C)C)C(=O)[C@H](C)C(=O)N[C@@H](CC(C)C)C(=O)N3CCC[C@H]3C(=O)N2C)cc1 (some centres not stated) [NORDIDEMNIN],T/C,B16 [1],139%
same,Toxicity,B16 [2],1
same,Toxicity,B16 [3],1
same,Body weight change,B16 [4],-2.1 g
same,Body weight change,B16 [5],-2.3 g
same,Body weight change,B16 [6],0 g
same,Body weight change,B16 [7],0 g
same,Body weight change,B16 [8],0 g
same,"median survival time, days",B16 [9],9.9
same,"median survival time, days",B16 [10],19.3
same,"median survival time, days",B16 [11],27
same,"median survival time, days",B16 [12],29.3
same,"median survival time, days",L1210 [13],10.7
same,Body weight change,L1210 [14],-0.5 g
same,IC50,L1210 [15],3.6 ng/mL
same,Body weight change,P388 [16],-2.3 g
same,Toxicity,P388 [17],1
same,"median survival time, days",P388 [18],12.4
same,"median survival time, days",P388 [19],13.6
same,"median survival time, days",P388 [20],15.7
same,"median survival time, days",P388 [21],19.9
same,Toxicity,P388 [22],1
